Results from ChEMBL document CHEMBL1133812, “Small molecule somatostatin receptor subtype-2 antagonists” (Bioorg Med Chem Lett, 2001).
Where a SMILES comes first, the peptide text is derived from it. [ ]: non-standard residue; d: D form. The star is where a group is joined. Phe(3-F) = N[C@@H](Cc1cccc(F)c1)C(=O)O; Tos = Cc1ccc(S(=O)(=O)*)cc1

Legend:
[1] = target: Somatostatin receptor type 2 (Homo sapiens, UniProt P30874); experiment: Antagonistic activity towards sst2 receptor in GH4C1 cells a concentration of 1-2 x 10e6/mL incubated for 20 minutes; assay type: functional, cell-based, GH4-C1
Somatostatin receptor type 2, sequence (P30874 whole entry): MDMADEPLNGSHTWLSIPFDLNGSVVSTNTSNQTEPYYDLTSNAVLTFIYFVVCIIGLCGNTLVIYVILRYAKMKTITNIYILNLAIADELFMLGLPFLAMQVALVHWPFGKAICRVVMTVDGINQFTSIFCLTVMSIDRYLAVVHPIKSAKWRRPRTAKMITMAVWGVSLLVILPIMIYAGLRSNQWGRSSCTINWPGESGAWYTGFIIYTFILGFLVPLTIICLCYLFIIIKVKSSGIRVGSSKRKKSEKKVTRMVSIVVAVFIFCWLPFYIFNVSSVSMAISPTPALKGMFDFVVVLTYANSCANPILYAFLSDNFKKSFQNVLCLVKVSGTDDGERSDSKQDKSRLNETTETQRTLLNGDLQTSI
How it was run: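 GH4C1 pituitary cells (1–2×10⁶/mL) exposed to compound dose-titrations with 100 nM VIP plus 10 nM somatostatin 14, 20 min at 37 °C. cAMP content read against cAMP standards in adenylyl cyclase activation plates. Antagonism scored as a cAMP rise over VIP+somatostatin control wells. Values from single experiments or means of 2–4 replicate experiments.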

[2] = target: Somatostatin receptor type 2 (Sus scrofa); experiment: Inhibitory concentration towards binding of sst2 receptor using [125I]somatostatin as radioligand in Neuro2A cells

## CC(C)(C)OC(=O)[C@H](CCCCN)NC(=O)[C@@H](Cc1c[nH]c2ccccc12)NC(=O)N1CCN(C(=O)c2ccccc2)CC1
[1]
  IC50: 1600 nM
[2]
  IC50: 6.9 nM

## CC(C)(C)C1N[C@H](C(=O)NC(Cc2cccc3ccccc23)C(N)=O)CSSC[C@@H](NC(=O)C(N)Cc2cccc(F)c2)C(=O)NC(Cc2cccnc2)C(=O)N[C@@H](Cc2c[nH]c3ccccc23)C(=O)N[C@@H](CCCCN)C1=O (stereo partly drawn)
[1]; gh4-c1
  IC50: 270 nM
[2]; neuro2a
  IC50: 4.1 nM

## CC(C)(C)OC(=O)[C@H](CCCCN)NC(=O)[C@@H](Cc1c[nH]c2ccccc12)NC(=O)N1CCN(S(=O)(=O)c2ccccc2)CC1
[1]
  IC50: 29 nM
[2]
  IC50: 2.9 nM

## CC(C)(C)OC(=O)[C@H](CCCCN)NC(=O)[C@@H](Cc1c[nH]c2ccccc12)NC(=O)N1CCC(n2c(=O)[nH]c3ccccc32)CC1
[1]
  IC50: 6.5 nM
[2]
  IC50: 0.26 nM

## CC(C)(C)OC(=O)[C@H](CCCCN)NC(=O)[C@@H](Cc1c[nH]c2ccccc12)NC(=O)C1CCN(S(=O)(=O)c2ccccc2)CC1
[1]
  IC50: 120 nM
[2]
  IC50: 3.2 nM

## CC(C)(C)OC(=O)[C@H](CCCCN)NC(=O)[C@H](Cc1c[nH]c2ccccc12)NC(=O)c1ccc(-c2ccccc2)cc1
[1]
  IC50: 1200 nM
[2]
  IC50: 85 nM

## Cc1ccc(S(=O)(=O)N2CCN(C(=O)N[C@H](Cc3c[nH]c4ccccc34)C(=O)N[C@@H](CCCCN)C(=O)OC(C)(C)C)CC2)cc1
[1]
  IC50: 7700 nM
[2]
  IC50: 9.2 nM

## COC(=O)[C@H](CCCN=C(N)N)NC(=O)[C@H](Cc1cccc(F)c1)NS(=O)(=O)c1ccc(C)cc1 (Tos-[Phe(3-F)]-Arg-OMe)
[1]
  IC50: 6500 nM
[2]
  IC50: > 2000 nM

## Cc1ccc(C(=O)N2CCN(C(=O)N[C@H](Cc3c[nH]c4ccccc34)C(=O)N[C@@H](CCCCN)C(=O)OC(C)(C)C)CC2)cc1
[1]
  IC50: 67 nM
[2]
  IC50: 4.4 nM
